# Experimental data published in ChEMBL document CHEMBL3734668, “Evaluation of small molecule SecA inhibitors against methicillin-resistant Staphylococcus aureus” (Bioorg Med Chem, 2015).
# Active and inactive are the calls of the source. The calls are words filed in the database; no cut-off is given here.
# Tests used:
# Staphylococcus aureus [1] = assay: Bacteriostatic activity against wild type Staphylococcus aureus 8325-4; format: functional
# Summary of the method: (§1)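 Broth microdilution MIC per CLSI guidance in LB, 37 °C, shaking 250 rpm, 24 hr; run in triplicate in three separate experiments. MIC taken as lowest inhibitor concentration with no growth. Compounds from DMSO stocks; untreated controls carry equal DMSO.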
# Staphylococcus aureus [2] = assay: Reduction in extracellular protein in Staphylococcus aureus Mu50 supernatant at 10 uM measured within 15 hrs; format: functional, organism-based
# Summary of the method: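 Mu50 grown in LB at 37 °C; inhibitor added at mid-log phase (OD600 ≈ 2.6). Culture sampled at various times, supernatant separated by centrifugation and passed through 0.45 μm filter. Secreted α-hemolysin, TSST-1 and enterotoxin B detected by Western blot with specific antibodies.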
# Staphylococcus aureus [3] = assay: Potency index, ratio of MIC for vancomysin to MIC for test compound against Methicillin resistant Staphylococcus aureus; format: functional
# [4] = target: T1, Protein translocase subunit SecA 2 (Staphylococcus aureus (strain NCTC 8325), UniProt Q2FUW6); assay: Inhibition of Staphylococcus aureus ATCC 35556 SecA2 expressed in Escherichia coli BL21-gammaDE3 assessed as reduction in intrinsic ATPase activity incubated for 3 hrs measured by malachite green colorimetric method
# T1 sequence (Q2FUW6 whole entry): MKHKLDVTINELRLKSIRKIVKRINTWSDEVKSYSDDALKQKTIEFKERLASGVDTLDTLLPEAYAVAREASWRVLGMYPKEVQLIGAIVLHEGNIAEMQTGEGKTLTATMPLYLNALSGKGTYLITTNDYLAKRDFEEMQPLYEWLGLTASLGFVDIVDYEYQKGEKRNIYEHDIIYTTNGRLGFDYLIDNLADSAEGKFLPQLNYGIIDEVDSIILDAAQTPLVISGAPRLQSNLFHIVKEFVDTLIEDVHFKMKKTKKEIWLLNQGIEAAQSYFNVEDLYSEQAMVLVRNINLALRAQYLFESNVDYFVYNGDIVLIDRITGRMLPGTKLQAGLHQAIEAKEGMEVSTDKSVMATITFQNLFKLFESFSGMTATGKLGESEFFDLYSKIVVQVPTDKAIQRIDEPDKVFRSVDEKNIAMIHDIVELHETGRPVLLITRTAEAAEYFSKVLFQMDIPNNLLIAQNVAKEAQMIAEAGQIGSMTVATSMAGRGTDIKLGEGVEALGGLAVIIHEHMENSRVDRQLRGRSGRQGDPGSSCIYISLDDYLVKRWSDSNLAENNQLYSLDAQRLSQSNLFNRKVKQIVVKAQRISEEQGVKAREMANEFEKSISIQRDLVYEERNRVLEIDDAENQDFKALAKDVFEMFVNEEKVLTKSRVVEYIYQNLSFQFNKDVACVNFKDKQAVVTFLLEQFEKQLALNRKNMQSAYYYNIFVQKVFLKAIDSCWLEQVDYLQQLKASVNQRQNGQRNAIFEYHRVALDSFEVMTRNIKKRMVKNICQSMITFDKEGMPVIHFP
# [5] = target: T2, Protein translocase subunit SecA 1 (Staphylococcus aureus (strain NCTC 8325), UniProt O06446); assay: Inhibition of Staphylococcus aureus ATCC 35556 SecA1 liposomal ion channel activity in Xenopus laevis oocytes incubated for 3 hrs measured by recording ion current for 1 min; format: cell-based
# T2 sequence (O06446 whole entry): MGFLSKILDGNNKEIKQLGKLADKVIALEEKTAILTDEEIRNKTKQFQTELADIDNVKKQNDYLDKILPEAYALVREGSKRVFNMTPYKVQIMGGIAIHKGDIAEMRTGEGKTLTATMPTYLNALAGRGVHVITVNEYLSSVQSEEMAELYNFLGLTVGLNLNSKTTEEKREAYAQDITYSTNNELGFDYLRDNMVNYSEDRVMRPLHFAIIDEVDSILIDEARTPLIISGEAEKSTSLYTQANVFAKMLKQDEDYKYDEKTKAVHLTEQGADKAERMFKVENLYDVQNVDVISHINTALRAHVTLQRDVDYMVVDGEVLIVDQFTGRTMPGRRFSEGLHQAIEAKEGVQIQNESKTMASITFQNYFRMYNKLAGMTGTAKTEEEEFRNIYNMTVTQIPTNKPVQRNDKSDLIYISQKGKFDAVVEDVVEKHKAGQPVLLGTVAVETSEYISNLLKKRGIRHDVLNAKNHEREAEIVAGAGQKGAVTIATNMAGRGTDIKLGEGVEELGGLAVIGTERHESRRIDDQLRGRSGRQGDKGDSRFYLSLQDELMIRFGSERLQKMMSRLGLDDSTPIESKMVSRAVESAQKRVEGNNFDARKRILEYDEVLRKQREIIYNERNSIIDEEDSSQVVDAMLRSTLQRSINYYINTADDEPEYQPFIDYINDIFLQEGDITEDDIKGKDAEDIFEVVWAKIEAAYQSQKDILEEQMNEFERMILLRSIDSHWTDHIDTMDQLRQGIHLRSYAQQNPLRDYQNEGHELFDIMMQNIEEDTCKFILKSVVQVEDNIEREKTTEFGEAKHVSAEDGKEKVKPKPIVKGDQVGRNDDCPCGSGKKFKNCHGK
# Summary of the method: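 Xenopus laevis oocytes injected at animal pole with 50 nl containing 120 ng liposomes, 120 ng SaSecA1, 14 ng proOmpA, 2 mM ATP, 1 mM Mg(OAc)2 plus varying inhibitor. Incubated 3 hr at 23 °C, then ion current recorded continuously 1 min.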
# [6] = target: T3, Protein translocase subunit SecA 1 (Staphylococcus aureus (strain NCTC 8325)) (UniProt O06446); assay: Inhibition of Staphylococcus aureus SecA1 assessed as reduction in secretion of enterotoxin B at 10 uM by Western blot analysis
# T3 sequence (whole entry): T2 sequence (O06446 whole entry)
# Summary of the method: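 S. aureus Mu50 grown in LB at 37 °C; inhibitor added at mid-log phase and cultures sampled at several time points. Supernatants separated by centrifugation, filtered 0.45 μm, and probed by Western blot with antibodies to α-hemolysin, TSST-1 or enterotoxin B.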
# Staphylococcus aureus [7] = assay: Bacteriostatic activity against Staphylococcus aureus N315 after 24 hrs; format: functional; conditions: N315, 24 h; summary of the method: as §1
# Staphylococcus aureus [8] = assay: Bacteriostatic activity against Staphylococcus aureus Mu50 after 24 hrs; format: functional; conditions: Mu50, 24 h
# Summary of the method: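 Broth microdilution per CLSI guidelines in LB. Inhibitor added to dilute early-log culture (OD600 ≈ 0.05), 37 °C, 250 rpm, 24 hrs. Run in triplicate in three separate experiments. MIC read as the lowest concentration with no growth.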
# Staphylococcus aureus [9] = assay: Bacteriostatic activity against Staphylococcus aureus Newman after 24 hrs; format: functional; summary of the method: as §1
# Staphylococcus aureus [10] = assay: Potency index, ratio of MIC for ampicillin to MIC for test compound against Methicillin resistant Staphylococcus aureus; format: functional
# Staphylococcus aureus [11] = assay: Potency index, ratio of MIC for kanamycin to MIC for test compound against Methicillin resistant Staphylococcus aureus; format: functional
# Staphylococcus aureus [12] = assay: Potency index, ratio of MIC for polymyxin B to MIC for test compound against Methicillin resistant Staphylococcus aureus; format: functional
smiles,measurement,setting,value
CCCCCCC1c2ccc(O)cc2Oc2cc(O)ccc21,MIC,Staphylococcus aureus [1],4 µg/mL
same,Activity,Staphylococcus aureus [2],Active
same,Ratio,Staphylococcus aureus [3],2
same,IC50,[4],15 µM
same,IC50,[5],1 µM
same,inhibition,[6],Active
same,MIC,Staphylococcus aureus [7],4 µg/mL
same,MIC,Staphylococcus aureus [8],4 µg/mL
same,MIC,Staphylococcus aureus [9],4 µg/mL
same,Ratio,Staphylococcus aureus [10],250
same,Ratio,Staphylococcus aureus [11],250
same,Ratio,Staphylococcus aureus [12],7
